In ChEMBL document CHEMBL1144572, “Synthesis and biological evaluation of gamma-aminophosphonates as potent, subtype-selective sphingosine 1-phosphate receptor agonists and antagonists” (Bioorg Med Chem, 2007):
pEC50, pKi: −log10 of the molar value. Calls of active or inactive are those of the source. The calls are words filed in the database; no cut-off is given here.

What was measured:
[1] = molecular target: T1, Sphingosine 1-phosphate receptor 1 (Homo sapiens, UniProt P21453); experiment: Activity at human S1P1 receptor expressed in HEK293T cells by [35S]GTP-gamma-S binding assay; format: functional, cell-based, HEK-293T; conditions: for Activity: HEK-293T
How it was run: (§1)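 Individual human S1P receptor subtypes and individual G protein subunits forced into expression in HEK293T cells; receptor-dependent [γ-35S]GTP binding measured in vitro. EC50 in nM as the mean of at least three experiments.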

[2] = molecular target: T2, Sphingosine 1-phosphate receptor 2 (Homo sapiens, UniProt O95136); experiment: Activity at human S1P2 receptor expressed in HEK293T cells by [35S]GTP-gamma-S binding assay; format: functional, cell-based, HEK-293T; conditions: for Activity: HEK-293T; how it was run: as §1
[3] = molecular target: T3, Sphingosine 1-phosphate receptor 3 (Homo sapiens, UniProt Q99500); experiment: Activity at human S1P3 receptor expressed in HEK293T cells by [35S]GTP-gamma-S binding assay; format: functional, cell-based, HEK-293T; conditions: for Activity: HEK-293T; how it was run: as §1
[4] = molecular target: T2, Sphingosine 1-phosphate receptor 2; experiment: Efficacy at human S1P2 receptor expressed in HEK293T cells relative to S1P; format: functional, cell-based; conditions: HEK-293T
How it was run: (§2)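 Individual human S1P receptor subtypes co-expressed with individual G protein subunits in HEK293T cells; [γ-35S]GTP binding. Emax normalized to the maximal activation by endogenous S1P at each receptor.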

[5] = molecular target: T3, Sphingosine 1-phosphate receptor 3; experiment: Efficacy at human S1P3 receptor expressed in HEK293T cells relative to S1P; format: functional, cell-based; conditions: HEK-293T; how it was run: as §2
[6] = molecular target: T4, Sphingosine 1-phosphate receptor 4 (Homo sapiens, UniProt O95977); experiment: Activity at human S1P4 receptor expressed in HEK293T cells by [35S]GTP-gamma-S binding assay; format: functional, cell-based, HEK-293T; how it was run: as §1
T4 sequence (O95977 whole entry): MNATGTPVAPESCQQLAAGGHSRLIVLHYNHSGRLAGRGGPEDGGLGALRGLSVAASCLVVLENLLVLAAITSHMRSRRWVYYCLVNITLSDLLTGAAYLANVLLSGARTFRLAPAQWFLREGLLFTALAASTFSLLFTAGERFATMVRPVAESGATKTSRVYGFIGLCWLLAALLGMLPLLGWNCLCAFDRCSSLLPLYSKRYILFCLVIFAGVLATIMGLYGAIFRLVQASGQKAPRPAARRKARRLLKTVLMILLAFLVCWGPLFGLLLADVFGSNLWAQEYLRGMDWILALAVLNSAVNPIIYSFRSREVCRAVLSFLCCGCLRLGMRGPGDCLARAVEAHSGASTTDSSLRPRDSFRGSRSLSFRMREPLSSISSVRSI

[7] = molecular target: T5, Sphingosine 1-phosphate receptor 5 (Homo sapiens, UniProt Q9H228); experiment: Activity at human S1P5 receptor expressed in HEK293T cells by [35S]GTP-gamma-S binding assay; format: functional, cell-based, HEK-293T; how it was run: as §1
[8] = molecular target: T6, Sphingosine 1-phosphate receptor 4 (Homo sapiens) (UniProt O95977); experiment: Efficacy at human S1P4 receptor expressed in HEK293T cells relative to S1P; format: functional, cell-based; conditions: HEK-293T; how it was run: as §2
T6 sequence (whole entry): T4 sequence (O95977 whole entry)

[9] = molecular target: T5, Sphingosine 1-phosphate receptor 5; experiment: Efficacy at human S1P5 receptor expressed in HEK293T cells relative to S1P; format: functional, cell-based; conditions: HEK-293T; how it was run: as §2
[10] = molecular target: T1, Sphingosine 1-phosphate receptor 1; experiment: Displacement of [32P]S1P from human S1P1 receptor expressed in HEK293T cells; format: cell-based, HEK-293T
[11] = molecular target: T3, Sphingosine 1-phosphate receptor 3; experiment: Displacement of [32P]S1P from human S1P3 receptor expressed in HEK293T cells; format: cell-based, HEK-293T
[12] = test system: Mus musculus; experiment: Inhibition of VPC44152-evoked lymphopenia in mouse at 22 mg/kg; format: functional, organism-based; parameters: dose 22 mg/kg
[13] = test system: Mus musculus; experiment: Effect on vascular permeability in C57BL/6 mouse assessed as capillary leakage in lung at 25 mg/kg by Evans blue extravasation assay; format: functional, organism-based; parameters: dose 25 mg/kg
How it was run: (§3)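 C57BL/6 mice given compound (25 mg/kg) or vehicle (2% hydroxypropyl β-cyclodextrin) two hours before 2% Evans blue dye (20 mg/kg) via jugular vein. Tissues harvested 30 min later. Dye extracted into formamide, read spectrometrically and quantified against a standard curve. n = 4 per group, mean ± SE, compared with vehicle.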

[14] = test system: Mus musculus; experiment: Effect on vascular permeability in C57BL/6 mouse assessed as capillary leakage in kidney at 25 mg/kg by Evans blue extravasation assay; format: functional, organism-based; parameters: dose 25 mg/kg; how it was run: as §3
[15] = molecular target: T1, Sphingosine 1-phosphate receptor 1; experiment: Efficacy at human S1P1 receptor expressed in HEK293T cells relative to S1P; format: functional, cell-based; conditions: HEK-293T; how it was run: as §2

T5 sequence (Q9H228 whole entry): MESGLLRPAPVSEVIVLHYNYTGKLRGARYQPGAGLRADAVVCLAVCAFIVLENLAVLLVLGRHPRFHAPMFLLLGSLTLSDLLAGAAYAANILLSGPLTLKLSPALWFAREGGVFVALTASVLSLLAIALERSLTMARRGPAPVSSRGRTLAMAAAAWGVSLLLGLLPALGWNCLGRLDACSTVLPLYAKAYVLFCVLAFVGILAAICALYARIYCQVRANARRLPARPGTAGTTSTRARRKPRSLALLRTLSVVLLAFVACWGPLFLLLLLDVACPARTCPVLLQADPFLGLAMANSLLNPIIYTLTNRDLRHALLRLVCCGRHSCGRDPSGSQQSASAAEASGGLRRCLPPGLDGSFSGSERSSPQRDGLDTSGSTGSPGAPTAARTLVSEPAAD
T2 sequence (O95136 whole entry): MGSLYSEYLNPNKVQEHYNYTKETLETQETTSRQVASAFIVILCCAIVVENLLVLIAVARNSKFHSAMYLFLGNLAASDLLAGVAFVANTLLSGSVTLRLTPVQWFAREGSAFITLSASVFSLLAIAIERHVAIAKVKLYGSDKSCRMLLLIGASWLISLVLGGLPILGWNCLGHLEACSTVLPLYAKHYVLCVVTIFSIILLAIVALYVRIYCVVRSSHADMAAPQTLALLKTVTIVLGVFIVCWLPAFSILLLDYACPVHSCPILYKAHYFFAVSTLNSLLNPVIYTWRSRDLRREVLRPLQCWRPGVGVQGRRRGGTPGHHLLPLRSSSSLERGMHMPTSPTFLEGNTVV
T1 sequence (P21453 whole entry): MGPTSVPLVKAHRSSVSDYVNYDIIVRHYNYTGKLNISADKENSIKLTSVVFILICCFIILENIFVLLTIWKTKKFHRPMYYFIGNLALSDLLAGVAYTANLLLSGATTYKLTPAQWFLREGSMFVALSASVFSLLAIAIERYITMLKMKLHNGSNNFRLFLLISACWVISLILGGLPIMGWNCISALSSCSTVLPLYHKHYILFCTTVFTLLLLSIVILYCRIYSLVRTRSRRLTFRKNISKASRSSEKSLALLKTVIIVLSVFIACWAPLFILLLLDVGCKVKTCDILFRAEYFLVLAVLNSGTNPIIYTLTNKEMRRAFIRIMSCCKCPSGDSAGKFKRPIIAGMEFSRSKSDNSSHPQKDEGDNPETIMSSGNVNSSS
T3 sequence (Q99500 whole entry): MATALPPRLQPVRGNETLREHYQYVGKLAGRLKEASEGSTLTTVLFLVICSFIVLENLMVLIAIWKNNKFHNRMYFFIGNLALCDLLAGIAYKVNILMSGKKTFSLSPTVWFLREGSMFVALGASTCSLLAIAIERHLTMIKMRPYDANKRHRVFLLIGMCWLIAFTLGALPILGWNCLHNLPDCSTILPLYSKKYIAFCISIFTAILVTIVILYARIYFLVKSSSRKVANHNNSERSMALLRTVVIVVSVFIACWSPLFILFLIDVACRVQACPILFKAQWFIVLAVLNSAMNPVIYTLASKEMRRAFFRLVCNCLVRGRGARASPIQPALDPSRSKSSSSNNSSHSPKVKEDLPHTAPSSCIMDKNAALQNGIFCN

Row | SMILES | pEC50 [1] | pEC50 [2] | pEC50 [3] | ECmax [4] | ECmax [5] | Activity [1] | Activity [2] | Activity [3] | pEC50 [6] | pEC50 [7] | ECmax [8] | ECmax [9] | pKi [10] | pKi [11] | Activity [12] | Activity [13] | Activity [14] | Activity [15] | Activity ([7]; HEK-293T)
1 | CCCCCCCCCCc1ccc(NC(=O)[C@H](N)CC(F)P(=O)(O)O)cc1 (stereo partly drawn) | 8.68 | 6.31 | 7.64 | 0.47 | 0.96 |  |  |  |  |  |  |  |  |  |  |  |  |  | 
2 | CCCCCCCCc1cccc(NC(=O)[C@H](N)CCP(=O)(O)O)c1 |  |  |  | 0 | 0 | inactive | inactive | inactive | 5.21 | 7.48 | 1.42 | 0.73 | 7.52 | 6.52 | Active | Active | Active |  | 
3 | CCCCCCCCc1ccc(CCC(N)(CO)COP(=O)(O)O)cc1 (stereo not drawn) |  |  |  | 0 | 0.5 |  | inactive |  | 8.40 |  | 0.9 | 0.56 |  |  |  |  |  |  | 
4 | CCCCCCCCc1ccc(NC(=O)[C@@H](N)CCP(=O)(O)O)cc1 | 5.92 |  | 4.82 | 0 | 0.3 |  | inactive |  |  |  |  |  |  |  |  |  |  | inactive | 
5 | CCCCCCCCCCc1ccc(NC(=O)[C@H](N)CCP(=O)(O)O)cc1 | 8.44 | 6.57 | 7.37 | 0.5 | 0.88 |  |  |  | 6.64 | 7.52 | 0.67 | 0.77 |  |  |  |  |  |  | 
6 | CCCCCCCCc1cccc(NC(=O)[C@@H](N)CCP(=O)(O)O)c1 |  |  |  | 0 | 0 | inactive | inactive | inactive |  |  |  |  |  |  |  |  |  |  | 
7 | CCCCCCCCc1ccc(NC(=O)[C@H](N)CCP(=O)(O)O)cc1 | 7.57 |  | 6.57 | 0 | 0.38 |  | inactive |  | 5.64 | 7.12 | 0.8 | 0.64 |  |  |  |  |  |  | 
8 | CCCCCCCCc1cccc(NC[C@H](N)CCP(=O)(O)O)c1 | 7.52 |  |  | 0 | 0 |  | inactive | inactive | 6.47 | 7.39 | 1.18 | 0.61 |  |  |  |  |  |  | 
9 | CCCCCCCCc1ccc(OC[C@H](N)CCP(=O)(O)O)cc1 | 6.85 | 6.28 | 7.00 | 0.5 | 0.53 |  |  |  | 6.82 | 7.33 | 0.9 | 0.5 |  |  |  |  |  |  | 
10 | CCCCCCCCc1ccc(OC[C@@H](O)CCP(=O)(O)O)cc1 | 7.48 |  |  | 0 | 0 |  | inactive | inactive | 3.36 |  | 0.45 | 0 |  |  |  |  |  |  | inactive
11 | CCCCCCCc1cccc(NC(=O)[C@H](N)CCP(=O)(O)O)c1 |  |  |  |  | 0 | inactive |  | inactive |  |  |  |  |  |  |  |  |  |  | 
12 | CCCCCCCCc1ccc(OC[C@@H](N)CCP(=O)(O)O)cc1 | 7.17 |  |  | 0 | 0 |  | inactive | inactive | 6.83 | 7.51 | 0.71 | 0.41 |  |  |  |  |  |  | 
